In ChEMBL document CHEMBL4251626, “4β-amidotriazole linked podophyllotoxin congeners: DNA topoisomerase-IIα inhibition and potential anticancer agents for prostate cancer” (Eur J Med Chem, 2018) one finds Activity, IC50 and inhibition data, which are given here for one compound.

Active and inactive are the calls of the source. The calls are words filed in the database; no cut-off is given here.

For orientation: IC50 means the concentration needed to halve the response being measured. A higher IC50 goes with weaker potency in that assay.

Sequence of DNA topoisomerase 2-alpha (Homo sapiens) (P11388 whole entry): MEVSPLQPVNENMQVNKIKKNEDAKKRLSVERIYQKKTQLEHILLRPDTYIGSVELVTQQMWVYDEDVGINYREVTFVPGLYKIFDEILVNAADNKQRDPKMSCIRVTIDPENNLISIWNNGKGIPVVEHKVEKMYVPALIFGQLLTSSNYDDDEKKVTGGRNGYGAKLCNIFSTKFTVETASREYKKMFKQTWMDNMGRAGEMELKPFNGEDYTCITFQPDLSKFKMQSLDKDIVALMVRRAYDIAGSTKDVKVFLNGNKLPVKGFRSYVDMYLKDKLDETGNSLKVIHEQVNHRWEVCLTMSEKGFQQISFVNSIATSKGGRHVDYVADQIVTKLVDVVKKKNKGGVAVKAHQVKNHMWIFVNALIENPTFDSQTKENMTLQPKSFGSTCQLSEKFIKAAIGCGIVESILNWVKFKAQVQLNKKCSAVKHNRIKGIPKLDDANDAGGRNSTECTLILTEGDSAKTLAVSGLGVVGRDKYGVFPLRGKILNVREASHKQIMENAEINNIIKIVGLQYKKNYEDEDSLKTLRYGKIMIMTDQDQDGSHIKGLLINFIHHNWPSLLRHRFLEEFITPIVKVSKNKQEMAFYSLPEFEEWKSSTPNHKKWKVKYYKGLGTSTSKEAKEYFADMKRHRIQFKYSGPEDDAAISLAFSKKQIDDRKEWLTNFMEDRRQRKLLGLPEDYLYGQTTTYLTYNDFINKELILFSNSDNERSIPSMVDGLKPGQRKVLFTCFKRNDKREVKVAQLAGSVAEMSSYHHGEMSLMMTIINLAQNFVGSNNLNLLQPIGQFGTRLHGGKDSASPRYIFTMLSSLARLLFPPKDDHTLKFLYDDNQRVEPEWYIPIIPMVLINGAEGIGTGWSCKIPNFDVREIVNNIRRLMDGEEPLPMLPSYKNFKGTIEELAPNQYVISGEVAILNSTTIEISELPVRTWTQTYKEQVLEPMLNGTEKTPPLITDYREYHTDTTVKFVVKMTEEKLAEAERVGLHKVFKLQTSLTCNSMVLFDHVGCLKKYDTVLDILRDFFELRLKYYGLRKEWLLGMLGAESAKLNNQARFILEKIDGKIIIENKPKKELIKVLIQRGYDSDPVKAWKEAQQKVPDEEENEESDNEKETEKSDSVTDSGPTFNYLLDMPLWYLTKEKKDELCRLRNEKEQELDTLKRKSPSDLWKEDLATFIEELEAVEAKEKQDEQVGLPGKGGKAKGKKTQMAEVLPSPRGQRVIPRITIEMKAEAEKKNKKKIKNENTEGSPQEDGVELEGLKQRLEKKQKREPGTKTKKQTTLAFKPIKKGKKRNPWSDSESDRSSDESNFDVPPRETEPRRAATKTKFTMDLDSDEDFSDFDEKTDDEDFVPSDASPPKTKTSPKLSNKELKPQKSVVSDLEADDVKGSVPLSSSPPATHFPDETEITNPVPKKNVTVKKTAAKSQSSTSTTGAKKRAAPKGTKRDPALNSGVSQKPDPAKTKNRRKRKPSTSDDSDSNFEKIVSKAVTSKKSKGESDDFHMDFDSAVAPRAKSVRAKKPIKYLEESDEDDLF

In the first experiment the test system is DU-145. The experiment in a line: Induction of apoptosis in human DU145 cells assessed as early apoptotic cells at 1 uM after 24 hrs by Annexin V-FITC/propidium iodide staining based flow cytometry (reference value: 0.56%). It is filed as functional.
Conditions: not given
In general terms: In flow cytometry, cells or beads pass a laser one at a time.
On to `COc1cc([C@@H]2c3cc4c(cc3C(NC(=O)c3cn(-c5ccc(C(F)(F)F)cc5)nn3)[C@H]3COC(=O)[C@H]23)OCO4)cc(OC)c1OC` (single isomer, unassigned), for which the Activity was found to be 17.65%.

A further experiment has as its system DU-145. As to the kind of experiment: Antimigratory activity against human DU145 cells at 0.5 to 1 uM after 24 to 48 hrs by phase contrast microscopic based scratch assay. It is filed as functional, cell-based.
Conditions: not given
Put shortly: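 DU-145 cells seeded at 2x10^5/well and grown to confluence; wound made with a sterile 200 µL tip, debris washed off with PBS. Fresh medium with compound at the indicated concentrations added. Migration followed by phase-contrast microscopy with images at 0, 24 and 48 h.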
For the compound `COc1cc([C@@H]2c3cc4c(cc3C(NC(=O)c3cn(-c5ccc(C(F)(F)F)cc5)nn3)[C@H]3COC(=O)[C@H]23)OCO4)cc(OC)c1OC` (single isomer, unassigned), the result was Active.

For a further experiment, the system named is DU-145. As to the kind of experiment: Induction of apoptosis in human DU145 cells assessed as cell detachment from substratum at 0.5 to 1 uM after 24 hrs by phase contrast microscopic method. The class given is functional, cell-based.
Conditions: not given
The essentials:
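DU-145 cells (2x10^5/well) plated overnight; medium replaced with fresh medium containing compound at indicated concentrations for 24 h. Cell morphology examined and photographed by phase-contrast microscopy.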
As for `COc1cc([C@@H]2c3cc4c(cc3C(NC(=O)c3cn(-c5ccc(C(F)(F)F)cc5)nn3)[C@H]3COC(=O)[C@H]23)OCO4)cc(OC)c1OC` (single isomer, unassigned), the outcome was Active.

The next experiment has as its system DU-145. As to the kind of experiment: Induction of apoptosis in human DU145 cells assessed as nuclear fragmentation at 0.5 to 1 uM after 24 hrs by Hoechst staining based fluorescence microscopic method. The class given is functional, cell-based.
Conditions: not given
The essentials: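 DU-145 cells (1x10^5/well) incubated overnight, then treated 24 h. After three PBS washes, stained with Hoechst (1 µg/ml) for 20 min at 37 °C and washed. Imaged by fluorescence microscopy; random fields counted for chromatin condensation and nuclear fragmentation.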
For the compound `COc1cc([C@@H]2c3cc4c(cc3C(NC(=O)c3cn(-c5ccc(C(F)(F)F)cc5)nn3)[C@H]3COC(=O)[C@H]23)OCO4)cc(OC)c1OC` (single isomer, unassigned), the result was Active.

The subject of a further experiment is DU-145. The experiment in a line: Induction of apoptosis in human DU145 cells assessed as necrotic cells at 0.5 uM after 24 hrs by Annexin V-FITC/propidium iodide staining based flow cytometry (reference value: 1.65%). It is filed as functional.
Conditions: not given
Regarding `COc1cc([C@@H]2c3cc4c(cc3C(NC(=O)c3cn(-c5ccc(C(F)(F)F)cc5)nn3)[C@H]3COC(=O)[C@H]23)OCO4)cc(OC)c1OC` (single isomer, unassigned), the Activity worked out at 0.74%.

The subject of another experiment is DU-145. As to the kind of experiment: Induction of apoptosis in human DU145 cells after 24 hrs by Annexin V-FITC/propidium iodide staining based flow cytometry. The class given is functional, cell-based.
Conditions: not given
On to `COc1cc([C@@H]2c3cc4c(cc3C(NC(=O)c3cn(-c5ccc(C(F)(F)F)cc5)nn3)[C@H]3COC(=O)[C@H]23)OCO4)cc(OC)c1OC` (single isomer, unassigned), for which the Activity entry was “Dose-dependent effect”.

Another experiment relates to DU-145. As to the kind of experiment: Induction of apoptosis in human DU145 cells assessed as live cells at 1 uM after 24 hrs by Annexin V-FITC/propidium iodide staining based flow cytometry (reference value: 96.3%). The class given is functional.
Conditions: not given
As for `COc1cc([C@@H]2c3cc4c(cc3C(NC(=O)c3cn(-c5ccc(C(F)(F)F)cc5)nn3)[C@H]3COC(=O)[C@H]23)OCO4)cc(OC)c1OC` (single isomer, unassigned), the Activity turned out to be 79.84%.

The next experiment has as its system HepG2. The experiment in a line: Antiproliferative activity against human HepG2 cells after 48 hrs by MTT assay. The class given is functional, cell-based. Particulars: HepG2, 48 h. The essentials:
(§1)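 Cells in DMEM/10% FBS pre-incubated 24 h at 37 °C, then compound-treated 48 h (10 mM DMSO stock diluted in medium). MTT (10 µL of 5 mg/mL) added for 4 h; formazan dissolved in DMSO, absorbance read at 570 nm. IC50 = 50% inhibitory concentration, mean of three individual experiments.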
In general terms: Formazan colour is commonly taken as a measure of viable cells.
In the case of `COc1cc([C@@H]2c3cc4c(cc3C(NC(=O)c3cn(-c5ccc(C(F)(F)F)cc5)nn3)[C@H]3COC(=O)[C@H]23)OCO4)cc(OC)c1OC` (single isomer, unassigned), the IC50 is 1210 nM. In other words, the single-digit micromolar range.

A further experiment addresses DNA topoisomerase 2-alpha (Homo sapiens) (UniProt P11388). The experiment in a line: Inhibition of recombinant human topoisomerase-2 alpha assessed as reduction in decatenation of pHOT1 kDNA at 100 uM after 10 mins by agarose gel electrophoresis method.
Conditions: not given
Put shortly: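 Five units human recombinant topo II, 10 min at 37 °C. Stopped with loading-dye stop buffer; products resolved on 1% agarose gel in TAE (catenated, decatenated, linear DNA).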
As to `COc1cc([C@@H]2c3cc4c(cc3C(NC(=O)c3cn(-c5ccc(C(F)(F)F)cc5)nn3)[C@H]3COC(=O)[C@H]23)OCO4)cc(OC)c1OC` (single isomer, unassigned), the inhibition result is “Active”.

The next experiment has as its system DU-145. As to the kind of experiment: Induction of apoptosis in human DU145 cells assessed as live cells at 0.5 uM after 24 hrs by Annexin V-FITC/propidium iodide staining based flow cytometry (reference value: 96.3%). The class given is functional.
Conditions: not given
For the compound `COc1cc([C@@H]2c3cc4c(cc3C(NC(=O)c3cn(-c5ccc(C(F)(F)F)cc5)nn3)[C@H]3COC(=O)[C@H]23)OCO4)cc(OC)c1OC` (single isomer, unassigned), the Activity was 89.65%.

In the next experiment the test system is NIH3T3. The experiment in a line: Antiproliferative activity against mouse NIH/3T3 cells after 48 hrs by MTT assay. It is filed as cell-based. As to conditions: NIH3T3, 48 h. The essentials: as §1
Take `COc1cc([C@@H]2c3cc4c(cc3C(NC(=O)c3cn(-c5ccc(C(F)(F)F)cc5)nn3)[C@H]3COC(=O)[C@H]23)OCO4)cc(OC)c1OC` (single isomer, unassigned): 83800 nM corresponded to half-maximal inhibition (IC50).

In the next experiment the test system is DU-145. The experiment in a line: Induction of apoptosis in human DU145 cells assessed as necrotic cells at 1 uM after 24 hrs by Annexin V-FITC/propidium iodide staining based flow cytometry (reference value: 1.65%). It is filed as functional.
Conditions: not given
For `COc1cc([C@@H]2c3cc4c(cc3C(NC(=O)c3cn(-c5ccc(C(F)(F)F)cc5)nn3)[C@H]3COC(=O)[C@H]23)OCO4)cc(OC)c1OC` (single isomer, unassigned), the Activity was 0.05%.

For a further experiment, the system named is HeLa. The experiment in a line: Antiproliferative activity against human HeLa cells after 48 hrs by MTT assay. It is filed as functional, cell-based.
Conditions: not given
The essentials:
as §1
`COc1cc([C@@H]2c3cc4c(cc3C(NC(=O)c3cn(-c5ccc(C(F)(F)F)cc5)nn3)[C@H]3COC(=O)[C@H]23)OCO4)cc(OC)c1OC` (single isomer, unassigned) displayed an IC50 of 1210 nM.
